Measurements reported in article PMC2884008 (Chemistry & biology, 2010).
Entries after “also recorded” stand apart in the source; their conditions may differ. Like-named read-outs stand apart in the source and are kept apart here.

Columns and labels:
[1] = biological target: T1, p300 HAT (Homo sapiens, UniProt Q09472, DEL1529-1560/M1652G); test: direct radioactive 14C-acetyl-CoA transfer p300 HAT assay; type: biochemical; settings: for p300 HAT inhibition, in words: analogs compared with C646
T1 sequence (Q09472 with tags, fused parts or gaps DEL1529-1560/M1652G limits assumed): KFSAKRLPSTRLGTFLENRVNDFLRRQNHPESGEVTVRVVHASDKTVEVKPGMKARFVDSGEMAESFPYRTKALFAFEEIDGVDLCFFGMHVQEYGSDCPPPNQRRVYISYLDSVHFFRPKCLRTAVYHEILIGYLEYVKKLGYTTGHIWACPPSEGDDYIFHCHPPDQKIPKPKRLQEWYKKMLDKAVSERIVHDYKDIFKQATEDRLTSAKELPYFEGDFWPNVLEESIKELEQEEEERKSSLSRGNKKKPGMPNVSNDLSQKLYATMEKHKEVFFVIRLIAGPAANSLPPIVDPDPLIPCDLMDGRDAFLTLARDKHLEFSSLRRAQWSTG

[2] = test system: C3H 10T1/2 mouse fibroblasts; test: histone acetylation in mouse cells, western blots of SDS and acid-urea gels; type: cell-based
Outline: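 C3H 10T1/2 fibroblasts were grown in DMEM/10% FCS at 37°C, 6% CO2, then made quiescent in 0.5% FCS for 18–20 h. TSA at 33 nM was added for the final 30 min where used. Histones were acid-extracted, run on SDS and acid-urea gels and western blotted.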

[3] = test system: three melanoma and three non-small cell lung cancer lines; test: 3H-thymidine incorporation in cancer cell line panel; type: cell-based, human; settings: 24 h
Outline: (§1)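 Melanoma lines were grown in DMEM and NSCLC lines in RPMI 1640, both with 10% FBS, pen-strep and L-glutamine. About 5000 cells/well at ~60% sub-confluence were attached at 37°C, then exposed 24 h with DMSO at 0.2% in every condition. 3H-thymidine was added at 10 μCi/ml final for 5 h; cells were harvested onto filters and counted. Triplicates; counts normalized to pre-treatment counts.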

[4] = test system: p300/CBP HAT; test: p300 HAT inhibition, literature values; type: biochemical; settings: Ki compared with C646
[5] = biological target: p300/CBP HAT; settings: read-out: Ki for p300/CBP HAT, cited from earlier work
[6] = biological target: MOZ histone acetyltransferase (Homo sapiens, UniProt Q92794); test: direct radioactive HAT assay with hMOZ; type: biochemical; settings: compound at 10 μM
Outline: (§2)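 Enzyme: Rtt109/Vps75 70 ng, yGcn5 15 ng, SAS 300 ng, hMOZ 1 μg. After 10 min at 30°C, reactions were started with 20 μM 12C/14C-AcCoA (1:1) and run 2–4 min. Product was resolved by Tris-Tricine SDS-PAGE and quantified by autoradiography. Duplicates.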

[7] = test system: p300 HAT mutant Y1467F; test: C646 inhibition of p300 HAT mutant Y1467F; type: biochemical; settings: Ki = IC50/(S/Km+1)
[8] = test system: WM983A; test: cell cycle analysis by propidium iodide FACS, WM983A; type: cell-based, human; settings: 20 μM, 24 h
Outline: (§3)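 Cells were exposed to 20 μM test compound or DMSO for 24 h. More than 10^6 cells were fixed in 70% ethanol at 4°C for ≥2 h, rehydrated in PBS and stained 20 min at 37°C with PI in 0.1% Triton X-100/PBS containing RNase A. DNA content was read by flow cytometry, and the S-phase fraction was taken as the read-out.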

[9] = biological target: Sas histone acetyltransferase (Saccharomyces cerevisiae, UniProt P40963); test: direct radioactive HAT assay with SAS complex; type: biochemical; settings: compound at 10 μM
Outline: as §2

[10] = test system: WM983A cells; test: global histone H3 acetylation in WM983A cells by western blotting; type: cell-based, human; settings: 6 h, increasing concentrations
[11] = test system: lung cancer line H23; test: 3H-thymidine incorporation in H23; type: cell-based, human; settings: C646 10 μM or Lys-CoA-Tat 25 μM, 24 h
Outline: as §1

[12] = test system: immortalized murine fibroblast cell line, NIH3T3; test: 3H-thymidine incorporation in NIH3T3; type: cell-based; settings: 20 μM
[13] = test system: WM35; test: cell cycle analysis by propidium iodide FACS, WM35; type: cell-based, human; settings: 20 μM, 24 h
Outline: as §3

[14] = thiol adduct formation by NMR and chromatography; type: physicochemical; settings: buffer conditions of the enzyme assay
[15] = test system: melanoma line WM35; test: 3H-thymidine incorporation in WM35; type: cell-based, human; settings: C646 10 μM or Lys-CoA-Tat 25 μM, 24 h
Outline: as §1

[16] = test system: p300 HAT mutant R1410A; test: C646 inhibition of p300 HAT mutant R1410A; type: biochemical; settings: Ki = IC50/(S/Km+1)
[17] = biological target: PCAF histone acetyltransferase (Homo sapiens, UniProt Q92831); test: coupled spectrophotometric PCAF assay; type: biochemical; settings: compound at 10 μM
[18] = biological target: Rtt109 histone acetyltransferase (Saccharomyces cerevisiae, UniProt Q07794); test: direct radioactive HAT assay with Rtt109/Vps75 complex; type: biochemical; settings: compound at 10 μM
Outline: as §2

[19] = test system: melanoma line WM983A; test: 3H-thymidine incorporation in WM983A; type: cell-based, human; settings: 24 h
Outline: as §1

[20] = biological target: serotonin N-acetyltransferase (Ovis aries, UniProt Q29495); test: coupled spectrophotometric AANAT assay; type: biochemical; settings: compound at 10 μM
[21] = biological target: GCN5 histone acetyltransferase (Saccharomyces cerevisiae, UniProt Q03330); test: direct radioactive HAT assay with yeast GCN5; type: biochemical; settings: compound at 10 μM
Outline: as §2

[22] = test system: p300 HAT mutant T1411A; test: C646 inhibition of p300 HAT mutant T1411A; type: biochemical; settings: Ki = IC50/(S/Km+1)
[23] = test system: p300 HAT mutant W1466F; test: C646 inhibition of p300 HAT mutant W1466F; type: biochemical; settings: Ki = IC50/(S/Km+1)

Sequence of GCN5 histone acetyltransferase (Q03330 whole entry): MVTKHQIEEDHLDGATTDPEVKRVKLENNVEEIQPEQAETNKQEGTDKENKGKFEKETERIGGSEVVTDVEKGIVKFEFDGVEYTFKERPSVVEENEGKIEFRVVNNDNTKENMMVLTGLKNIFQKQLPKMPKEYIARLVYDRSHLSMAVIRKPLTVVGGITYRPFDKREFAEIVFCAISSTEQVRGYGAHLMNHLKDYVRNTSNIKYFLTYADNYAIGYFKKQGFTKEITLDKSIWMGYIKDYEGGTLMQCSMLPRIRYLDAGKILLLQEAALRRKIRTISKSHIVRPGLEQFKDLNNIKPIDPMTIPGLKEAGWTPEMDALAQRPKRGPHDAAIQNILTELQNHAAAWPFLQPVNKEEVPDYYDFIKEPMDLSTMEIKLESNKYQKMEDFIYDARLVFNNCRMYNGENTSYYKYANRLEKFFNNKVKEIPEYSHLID
Sequence of MOZ histone acetyltransferase (Q92794 497-780 limits assumed): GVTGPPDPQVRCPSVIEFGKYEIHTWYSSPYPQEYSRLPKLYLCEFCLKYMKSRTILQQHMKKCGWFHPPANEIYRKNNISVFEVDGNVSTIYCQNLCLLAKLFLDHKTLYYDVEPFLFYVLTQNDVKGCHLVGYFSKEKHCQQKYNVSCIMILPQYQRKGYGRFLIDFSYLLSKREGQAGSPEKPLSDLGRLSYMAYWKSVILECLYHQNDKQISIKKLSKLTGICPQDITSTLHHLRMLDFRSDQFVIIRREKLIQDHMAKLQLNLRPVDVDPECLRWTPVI
Sequence of PCAF histone acetyltransferase (Q92831 493-658 limits assumed): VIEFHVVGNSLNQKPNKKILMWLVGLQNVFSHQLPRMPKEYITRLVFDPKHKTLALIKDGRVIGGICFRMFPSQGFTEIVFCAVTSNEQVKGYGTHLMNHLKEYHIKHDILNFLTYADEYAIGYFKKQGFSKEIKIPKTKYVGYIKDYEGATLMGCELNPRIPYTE
Sequence of serotonin N-acetyltransferase (Q29495 whole entry): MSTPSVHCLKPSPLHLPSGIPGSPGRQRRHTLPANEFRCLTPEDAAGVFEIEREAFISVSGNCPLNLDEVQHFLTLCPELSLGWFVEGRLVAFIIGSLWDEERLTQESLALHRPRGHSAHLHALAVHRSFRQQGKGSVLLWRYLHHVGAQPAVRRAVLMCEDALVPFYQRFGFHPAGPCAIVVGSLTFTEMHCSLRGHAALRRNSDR
Sequence of Rtt109 histone acetyltransferase (Q07794 whole entry): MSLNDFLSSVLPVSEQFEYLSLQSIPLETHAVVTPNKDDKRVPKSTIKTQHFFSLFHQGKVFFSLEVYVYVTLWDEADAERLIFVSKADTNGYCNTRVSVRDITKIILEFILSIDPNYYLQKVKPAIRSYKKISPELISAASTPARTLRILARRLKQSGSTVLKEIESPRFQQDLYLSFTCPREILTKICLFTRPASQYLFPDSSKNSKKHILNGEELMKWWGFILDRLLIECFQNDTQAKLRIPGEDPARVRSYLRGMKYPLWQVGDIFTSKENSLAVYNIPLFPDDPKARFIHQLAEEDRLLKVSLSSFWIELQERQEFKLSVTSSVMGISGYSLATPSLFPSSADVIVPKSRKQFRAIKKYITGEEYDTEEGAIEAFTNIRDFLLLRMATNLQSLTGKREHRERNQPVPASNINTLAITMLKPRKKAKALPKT
Sequence of Rtt109 histone acetyltransferase (P53853 whole entry partner): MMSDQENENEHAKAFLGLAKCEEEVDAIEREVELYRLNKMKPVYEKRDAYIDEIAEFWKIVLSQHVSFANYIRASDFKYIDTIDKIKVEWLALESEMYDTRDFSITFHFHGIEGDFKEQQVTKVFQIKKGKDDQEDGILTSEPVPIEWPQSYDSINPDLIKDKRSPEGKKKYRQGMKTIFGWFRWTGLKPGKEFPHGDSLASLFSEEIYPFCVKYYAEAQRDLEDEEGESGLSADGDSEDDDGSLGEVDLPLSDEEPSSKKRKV
Sequence of Sas histone acetyltransferase (P40963 whole entry): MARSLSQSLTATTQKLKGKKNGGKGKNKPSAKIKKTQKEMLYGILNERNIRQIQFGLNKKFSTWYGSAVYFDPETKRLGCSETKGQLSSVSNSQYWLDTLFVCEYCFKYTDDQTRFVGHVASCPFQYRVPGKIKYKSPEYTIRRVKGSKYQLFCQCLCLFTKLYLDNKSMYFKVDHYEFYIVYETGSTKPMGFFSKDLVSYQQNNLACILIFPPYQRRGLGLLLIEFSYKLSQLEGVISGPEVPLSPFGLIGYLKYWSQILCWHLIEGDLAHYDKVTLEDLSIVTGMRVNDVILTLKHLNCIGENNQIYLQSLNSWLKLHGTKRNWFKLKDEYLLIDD
Sequence of Sas histone acetyltransferase (Q04003 whole entry partner): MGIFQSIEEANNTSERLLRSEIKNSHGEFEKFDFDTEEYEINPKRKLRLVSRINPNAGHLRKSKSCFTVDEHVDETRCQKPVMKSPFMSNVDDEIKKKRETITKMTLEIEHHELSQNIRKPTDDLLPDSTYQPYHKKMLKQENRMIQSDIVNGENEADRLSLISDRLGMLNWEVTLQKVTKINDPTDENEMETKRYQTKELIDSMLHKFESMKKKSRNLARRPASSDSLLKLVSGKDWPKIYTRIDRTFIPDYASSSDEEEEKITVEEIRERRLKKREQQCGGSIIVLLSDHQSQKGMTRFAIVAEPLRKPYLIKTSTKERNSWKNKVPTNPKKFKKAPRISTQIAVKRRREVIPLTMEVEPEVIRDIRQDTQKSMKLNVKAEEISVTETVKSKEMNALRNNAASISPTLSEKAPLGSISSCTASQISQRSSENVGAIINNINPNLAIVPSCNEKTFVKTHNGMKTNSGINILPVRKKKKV
Sequence of Sas histone acetyltransferase (Q99314 whole entry partner): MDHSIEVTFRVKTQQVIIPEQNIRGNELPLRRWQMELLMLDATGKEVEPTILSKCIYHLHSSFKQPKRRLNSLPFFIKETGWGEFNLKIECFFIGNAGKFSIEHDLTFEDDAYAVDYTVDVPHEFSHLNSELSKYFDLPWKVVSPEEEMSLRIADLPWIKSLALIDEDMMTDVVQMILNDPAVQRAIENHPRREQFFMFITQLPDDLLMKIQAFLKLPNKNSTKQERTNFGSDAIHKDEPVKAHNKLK

COC(=O)c1cccc(N2N=C(C)C(=Cc3ccc(-c4cc(C)c(C)cc4[N+](=O)[O-])o3)C2=O)c1 [Compound 6i]
p300 HAT inhibition, in words [1]: well tolerated

CC1=NN(c2ccc(C(N)=O)cc2)C(=O)C1=Cc1ccc(-c2cc(C)c(C)cc2[N+](=O)[O-])o1 [Compound 6a]
p300 HAT inhibition, in words [1]: well tolerated

CC(/C=C/C(=O)NO)=C\[C@@H](C)C(=O)c1ccc(N(C)C)cc1 [TSA, trichostatin A, reference compound]
H3 and H4 acetylation after HDAC inhibitor ([2]; TSA 33 nM, 30 min): increased H3 and H4 acetylation

Ac-Asp-Asp-Asp-Asp-Tat [Ac-DDDD-Tat, reference compound]
p300 HAT inhibition, in words [1]: lack p300 inhibitory properties
3H-thymidine incorporation, control compounds [3]: no effects

CC1=NN(c2ccc(C(=O)O)cc2)C(=O)C1=Cc1ccc(-c2cc(C)c(C)cc2CO)o1 [Compound 6l]
p300 HAT inhibition, in words [1]: substantial reduction in potency

CC1=NN(c2ccc(S(=O)(=O)O)cc2)C(=O)C1=Cc1ccc(-c2cc(C)c(C)cc2[N+](=O)[O-])o1 [Compound 6f]
p300 HAT inhibition, in words [1]: well tolerated

CC1=NN(c2cccc(C(=O)O)c2)C(=O)C1=Cc1ccc(-c2cc(C)c(C)cc2[N+](=O)[O-])o1 [Compound 6e]
p300 HAT inhibition, in words [1]: well tolerated

CC1=NN(c2ccc(S(N)(=O)=O)cc2)C(=O)C1=Cc1ccc(-c2cc(C)c(C)cc2[N+](=O)[O-])o1 [Compound 6g]
p300 HAT inhibition, in words [1]: well tolerated

CC(=O)N[C@@H](CCCCNC(=O)CSCCNC(=O)CCNC(=O)[C@H](O)C(C)(C)COP(=O)(O)OP(=O)(O)OC[C@H]1O[C@@H](n2cnc3c(N)ncnc32)[C@H](O)[C@@H]1OP(=O)(O)O)C(N)=O [Lys-CoA]
fold more potent than C646 [4]: 20 fold
Ki ([5]; ref Lau et al., 2000): 0.02 µM

COC(=O)c1ccc(N2N=C(C)C(=Cc3ccc(-c4cc(C)c(C)cc4[N+](=O)[O-])o3)C2=O)cc1 [Compound 6h]
weakening of p300 inhibitory potency compared with C646 ([1]; relative IC50 referenced to C646): > 15 fold

COc1ccc(C(=O)C2=C3OC(C)(C)[C@@H](CC=C(C)C)C[C@@]34C[C@@H](CC=C(C)C)C(C)(C)[C@@](CC=C(C)C)(C2=O)C4=O)cc1O [LTK14]
fold weaker than C646 [4]: about 12 fold
Ki ([5]; ref Mantelingu et al., 2007, Arif et al., 2009): 5.1 µM

CC1=NN(c2ccc(C(=O)O)cc2)C(=O)/C1=C\c1ccc(-c2cc(C)c(C)cc2[N+](=O)[O-])o1 [Compound C646]
inhibition of MOZ [6]: less than 10%
increase of apparent Ki versus wild type p300 [7]: at least 2 fold
cell cycle effect [8]: G1-S cell cycle arrest; also recorded: decrease in %S phase
inhibition of Sas [9]: less than 10%
global histone H3 acetylation [10]: dose-dependent reduction; also recorded: blocks H3 acetylation
basal acetylation levels of H3 and H4 ([2]; 25 μM, 1-3 h, H3K9ac, H4K12ac): slightly diminished; also recorded: reduces histone H3 and H4 acetylation levels
TSA-inducible acetylation of H3 and H4 ([2]; 25 μM, 1-3 h before TSA (33 nM, final 30 min)): virtually completely inhibits; also recorded: abrogates TSA-induced acetylation
3H-thymidine incorporation [11]: quite susceptible
3H-thymidine incorporation / cell proliferation [12]: not inhibited; also recorded: does not have a significant inhibitory effect
cell cycle effect [13]: G1-S cell cycle arrest; also recorded: decrease in %S phase
thiol adduct formation with DTT or beta-mercaptoethanol [14]: no evidence of reaction
3H-thymidine incorporation [15]: quite susceptible
increase of apparent Ki versus wild type p300 [16]: at least 2 fold
inhibition of PCAF [17]: less than 10%
inhibition of Rtt109 [18]: less than 10%
IC50 ([19]; read-out: IC50 for 3H-thymidine incorporation): 10 to 20 µM
cell proliferation via 3H-thymidine incorporation ([19]; up to 20 μM): inhibits WM983A melanoma cell proliferation
inhibition of serotonin N-acetyltransferase [20]: less than 10%
3H-thymidine incorporation ([3]; C646 10 μM): capable of reducing; also recorded: Two out of three non-small cell lung adenocarcinoma cell lines demonstrate significant growth inhibition
inhibition of GCN5 [21]: less than 10%
increase of apparent Ki versus wild type p300 [22]: at least 2 fold
increase of apparent Ki versus wild type p300 [23]: 7 fold
